Results taken from ChEMBL document CHEMBL4312003, “Optimization of biaryloxazolidinone as promising antibacterial agents against antibiotic-susceptible and antibiotic-resistant gram-positive bacteria” (Eur J Med Chem, 2020).
pIC50: −log10 of the molar value. In brackets after ≈: the same amount, converted by molar mass.

Experiments:
HepG2 = assay: Cytotoxicity against human HepG2 cells assessed as reduction in cell viability incubated for 48 hrs by MTT assay; assay type: cell-based; conditions: HepG2, 48 h
Procedure, shortened: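 HepG2 cells were grown in RPMI1640 with 10% FBS and plated at about 4×10^4 cells/well in MEM. After 24 h at 37 °C in 5% CO2, compounds were added at the indicated final concentrations for 48 h. MTT was added (0.5 mg/mL final) for 4 h at 37 °C and the formazan dissolved in DMSO. Absorbance was read at 492 nm (630 nm reference). Each compound was tested three times; IC50 given as mean ± SD.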

[1] = Stability in simulated gastric acid assessed as compound remaining at pH 1.2 incubated for 1.5 hrs; assay type: ADME; conditions: read-out: Stability
Enterococcus faecalis [2] = assay: Potency index, ratio of rade-zolid MIC to compound MIC for antibacterial activity against linezolid-resistant Enterococcus faecalis by CLSI protocol based broth liquid microdilution method; assay type: functional
[3] = Stability in human liver microsomes assessed as half life at 1.5 uM preincubated for 5 mins with NADPH and measured after 45 mins by LC/MS analysis; assay type: ADME, Microsome
Procedure, shortened: (§1)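 Compound solution at 1.5 µM with 0.75 mg/mL microsomes (before NADPH addition) was preincubated 5 min at 37 °C. Reactions were started with NADPH (6 mM stock). Samples were quenched with acetonitrile containing internal standard at 0, 5, 15, 30 and 45 min, then centrifuged, and the supernatant was diluted with water for LC/MS. Runs were in duplicate. T1/2 = ln2/k from the log-linear slope, and CLint was derived from T1/2.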

Staphylococcus aureus [4] = assay: Potency index, ratio of rade-zolid MIC to compound MIC for antibacterial activity against methicillin-sensitive Staphylococcus aureus by CLSI protocol based broth liquid microdilution method; assay type: functional
Staphylococcus aureus [5] = assay: Antibacterial activity against methicillin-resistant Staphylococcus aureus assessed as complete reduction in bacterial cell growth by CLSI protocol based broth liquid microdilution method; assay type: functional
Procedure, shortened: (§2)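 Broth liquid microdilution per CLSI guidelines; isolates identified on an automated MicroScan system before testing. MIC taken as lowest concentration giving total inhibition of bacterial growth, reported in μg/mL. S. aureus ATCC29213 run as the control strain.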

Enterococcus faecium [6] = assay: Antibacterial activity against vancomycin-resistant Enterococcus faecium assessed as complete reduction in bacterial cell growth by CLSI protocol based broth liquid microdilution method; assay type: functional; procedure, shortened: as §2
[7] = Stability in simulated gastric acid assessed as compound remaining at pH 1.2 incubated for 0.5 hrs; assay type: ADME; conditions: read-out: Stability
Enterococcus faecalis [8] = assay: Antibacterial activity against clinical isolates of linezolid-resistant Enterococcus faecalis assessed as complete reduction in bacterial cell growth by CLSI protocol based broth liquid microdilution method; assay type: functional; procedure, shortened: as §2
Enterococcus faecium [9] = assay: Antibacterial activity against clinical isolates of vancomycin-resistant Enterococcus faecium assessed as complete reduction in bacterial cell growth by CLSI protocol based broth liquid microdilution method; assay type: functional; procedure, shortened: as §2
Enterococcus faecium [10] = assay: Potency index, ratio of rade-zolid MIC to compound MIC for antibacterial activity against vancomycin-resistant Enterococcus faecium by CLSI protocol based broth liquid microdilution method; assay type: functional
Staphylococcus aureus [11] = assay: Potency index, ratio of rade-zolid MIC to compound MIC for antibacterial activity against Staphylococcus aureus ATCC 29213 by CLSI protocol based broth liquid microdilution method; assay type: functional
[12] = Stability in human liver microsomes assessed as intrinsic clearance at 1.5 uM preincubated for 5 mins with NADPH and measured after 45 mins by LC/MS analysis; assay type: ADME, Microsome; conditions: read-out: CLH; procedure, shortened: as §1
[13] = Stability in human liver microsomes assessed as compound remaining at 1.5 uM preincubated for 5 mins with NADPH and measured after 45 mins by LC/MS analysis; assay type: ADME, Microsome; procedure, shortened: as §1
MAO-A = molecular target: T1, MAO-A (Homo sapiens, UniProt P21397); assay: Inhibition of recombinant human MAO-A (active motif 31502) at 30 uM using luciferin as substrate incubated for 15 mins followed by substrate addition and measured after 60 mins by luminescence based method relative to control; conditions: probe luciferin
T1 sequence (P21397 whole entry): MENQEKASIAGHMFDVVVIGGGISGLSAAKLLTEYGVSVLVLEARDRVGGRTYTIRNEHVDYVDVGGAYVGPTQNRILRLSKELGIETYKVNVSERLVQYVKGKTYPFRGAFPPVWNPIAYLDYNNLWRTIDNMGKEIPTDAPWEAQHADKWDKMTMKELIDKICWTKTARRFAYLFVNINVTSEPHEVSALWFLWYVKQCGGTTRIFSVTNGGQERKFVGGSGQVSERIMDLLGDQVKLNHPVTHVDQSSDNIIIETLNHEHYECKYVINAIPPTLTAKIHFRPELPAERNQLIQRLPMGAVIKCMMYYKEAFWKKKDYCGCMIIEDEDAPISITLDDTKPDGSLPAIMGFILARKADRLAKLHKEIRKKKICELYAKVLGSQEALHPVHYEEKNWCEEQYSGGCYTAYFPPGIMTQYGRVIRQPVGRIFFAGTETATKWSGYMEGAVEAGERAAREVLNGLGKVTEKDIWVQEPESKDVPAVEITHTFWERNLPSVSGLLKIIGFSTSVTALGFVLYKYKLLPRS
Procedure, shortened: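 Recombinant human MAO-A was measured with the MAO-Glo kit, modified. Compounds were in DMSO (1% DMSO final) and preincubated with enzyme 15 min at room temperature. Luciferin-derivative substrate was then added and the reaction run 60 min at room temperature. Luciferase detection reagent was added for 20 min and luminescence read. Buffer without enzyme served as the 100% inhibition control; DMSO alone as the no-inhibition control. Percent inhibition = (Max − signal)/(Max − Min)×100.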

Staphylococcus aureus [14] = assay: Antibacterial activity against clinical isolates of methicillin-sensitive Staphylococcus aureus assessed as reduction in bacterial cell growth by CLSI protocol based broth microdilution method; assay type: functional; procedure, shortened: as §2
Staphylococcus aureus [15] = assay: Antibacterial activity against clinical isolates of methicillin-resistant Staphylococcus aureus assessed as complete reduction in bacterial cell growth by CLSI protocol based broth liquid microdilution method; assay type: functional; procedure, shortened: as §2
[16] = Stability in simulated gastric acid assessed as compound remaining at pH 1.2 incubated for 1 hr; assay type: ADME; conditions: read-out: Stability
Enterococcus faecalis [17] = assay: Antibacterial activity against linezolid-resistant Enterococcus faecalis assessed as complete reduction in bacterial cell growth by CLSI protocol based broth liquid microdilution method; assay type: functional; procedure, shortened: as §2
Staphylococcus aureus [18] = assay: Antibacterial activity against Staphylococcus aureus ATCC 29213 assessed as complete reduction in bacterial cell growth by CLSI protocol based broth liquid microdilution method; assay type: functional; procedure, shortened: as §2
[19] = Stability in simulated gastric acid assessed as compound remaining at pH 1.2 incubated for 2 hrs; assay type: ADME; conditions: read-out: Stability
Staphylococcus aureus [20] = assay: Antibacterial activity against methicillin-sensitive Staphylococcus aureus assessed as complete reduction in bacterial cell growth by CLSI protocol based broth liquid microdilution method; assay type: functional; procedure, shortened: as §2
[21] = Solubility of compound in water by UV spectrophotometric analysis; assay type: physicochemical

Row | Structure (SMILES) | pIC50 (HepG2) | remaining at 1.5 h [1] | Ratio (Enterococcus faecalis [2]) | Ratio (Staphylococcus aureus [4]) | MIC (Staphylococcus aureus [5]) | MIC (Enterococcus faecium [6]) | remaining at 0.5 h [7] | MIC (Enterococcus faecalis [8]) | MIC (Enterococcus faecium [9]) | Ratio (Enterococcus faecium [10]) | Ratio (Staphylococcus aureus [11]) | CLint scaled at 1.5 µM [12] | inhibition at 1 h, 30 µM (MAO-A) | MIC (Staphylococcus aureus [14]) | MIC (Staphylococcus aureus [15]) | remaining at 1 h [16] | MIC (Enterococcus faecalis [17]) | MIC (Staphylococcus aureus [18]) | remaining at 2 h [19] | MIC (Staphylococcus aureus [20]) | further results
1 | CC(=O)NC[C@H]1CN(c2ccc(-c3ccc(/C=N/N4CCN(C)CC4)nc3)c(F)c2)C(=O)O1 | < 4.60 | 96.2% | 2 - 4 | 2 - 4 | 0.125 µg/mL (≈ 0.275 µM) | 0.25 µg/mL (≈ 0.55 µM) | 98.3% | 0.25 to 0.5 µg/mL (≈ 0.55 to 1.1 µM) | 0.25 to 0.5 µg/mL (≈ 0.55 to 1.1 µM) | 2 - 4 | 2 - 4 | 17.2 mL/min/kg | 79% | 2 µg/mL (≈ 4.4 µM) | 2 µg/mL (≈ 4.4 µM) | 96.8% | 0.25 µg/mL (≈ 0.55 µM) | 0.125 µg/mL (≈ 0.275 µM) | 95.8% | 0.125 µg/mL (≈ 0.275 µM) | half-life at 1.5 µM ([3]; liver microsomes): 1.68 h; remaining at 0.75 h, 1.5 µM ([13]; liver microsomes, read-out: Stability): 74.9%; solubility [21]: 63 µg/mL (≈ 139 µM)
2 | CC(=O)NC[C@H]1CN(c2ccc(-c3ccc(/C=N/N4CC[S+]([O-])CC4)c(O)c3)c(F)c2)C(=O)O1 | – | – | – | – | 0.125 µg/mL (≈ 0.256 µM) | 0.25 µg/mL (≈ 0.512 µM) | – | 0.5 µg/mL (≈ 1.02 µM) | 0.5 µg/mL (≈ 1.02 µM) | – | – | – | 88% | 0.5 µg/mL (≈ 1.02 µM) | 0.5 to 1 µg/mL (≈ 1.02 to 2.05 µM) | – | 0.25 µg/mL (≈ 0.512 µM) | 0.25 µg/mL (≈ 0.512 µM) | – | 0.25 µg/mL (≈ 0.512 µM) | –
3 | CC(=O)NC[C@H]1CN(c2ccc(-c3ccc(/C=N/N4CCSCC4)nc3)c(F)c2)C(=O)O1 | < 4.60 | 98.6% | 2 - 4 | 2 - 4 | 0.125 µg/mL (≈ 0.273 µM) | 0.25 µg/mL (≈ 0.546 µM) | 99.4% | 0.5 µg/mL (≈ 1.09 µM) | 1 µg/mL (≈ 2.19 µM) | 2 - 4 | 2 - 4 | 90.3 mL/min/kg | 75% | 0.25 to 0.5 µg/mL (≈ 0.546 to 1.09 µM) | – | 99% | 0.25 µg/mL (≈ 0.546 µM) | 0.125 µg/mL (≈ 0.273 µM) | 98% | 0.25 µg/mL (≈ 0.546 µM) | t1/2 ([3]; microsomes, 0.75 h, 1.5 µM): 0.3207 h; Stability ([13]; microsomes, 0.75 h, 1.5 µM): 0.62%; solubility [21]: 57 µg/mL (≈ 125 µM)
4 | COC(=O)N1CCN(/N=C/c2ccc(-c3ccc(N4C[C@H](CNC(C)=O)OC4=O)cc3F)cc2O)CC1 | – | – | – | – | 0.5 µg/mL (≈ 0.974 µM) | 0.5 µg/mL (≈ 0.974 µM) | – | 2 µg/mL (≈ 3.89 µM) | 2 µg/mL (≈ 3.89 µM) | – | – | – | – | 2 µg/mL (≈ 3.89 µM) | 2 µg/mL (≈ 3.89 µM) | – | 0.5 µg/mL (≈ 0.974 µM) | 0.5 µg/mL (≈ 0.974 µM) | – | 0.5 µg/mL (≈ 0.974 µM) | –
